Experimental findings from ChEMBL document CHEMBL4732039, “Introduction of a cyano group at the 2-position of an (R,S)-3-hydroxy-2-(phosphonomethoxy)propyl (HPMP) derivative of thymine elicits selective anti-HBV activity” (RSC Med Chem, 2021) are described below.

The subject of data set [1] is Human betaherpesvirus 5. Put plainly: Antiviral activity against HCMV AD169 infected in human embryonic lung cells. As to conditions: Human betaherpesvirus 5, AD169, Lung; call rule not given here. The format is functional, cell-based.
Data set [2] relates to Human immunodeficiency virus 2. As to the kind of experiment: Antiviral activity against HIV-2 ROD infected in human MT4 cells assessed as reduction in virus-induced cytopathic effect measured after 5 days by MTT assay. The format is functional, organism-based. A digest of the protocol:
(§1)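 MT-4 cells infected with wild-type HIV-1 IIIB or HIV-2 ROD. Protection read out by MTT assay. Cytotoxicity was assessed in parallel in uninfected MT-4 cells.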
For orientation: Damage to the host cells serves as the signal in cytopathic effect assays.

Another data set deals with Human alphaherpesvirus 3. As to the kind of experiment: Antiviral activity against VZV infected in human HFF cells assessed as reduction in virus-induced cytopathic effect incubated for 14 days by cell-titer glo assay. The format is functional, organism-based. As to conditions: Human alphaherpesvirus 3, HFF, 336 h; for EC90: time 14 day.
The nature of data set [3]: Cytotoxicity against human HepG2.2.2.15 cells assessed as reduction in cell viability incubated for 6 days by cell titer glo assay. The data set is classed as cell-based. Conditions: time 6 day. A general note: In ATP-based viability assays light output follows the ATP content of the culture.
Data set [4] can be described thus: Selectivity index, ratio of CC50 of human HepG2.2.2.15 cells to EC50 of antiviral activity against HBV infected in human HepG2.2.2.15 cells. The format is toxicity, cell-based. As to conditions: read-out: Ratio CC50/EC50.
The test system of data set [5] is Human immunodeficiency virus 1. As to the kind of experiment: Antiviral activity against HIV-1 3B infected in human MT4 cells assessed as reduction in virus-induced cytopathic effect measured after 5 days by MTT assay. The data set is classed as functional, organism-based. A digest of the protocol: as §1
The test system of data set [6] is Human betaherpesvirus 5. As to the kind of experiment: Antiviral activity against HCMV AD169 infected in human HFF cells assessed as reduction in virus-induced cytopathic effect incubated for 14 days by cell-titer glo assay. The data set is classed as functional, cell-based. Conditions: Human betaherpesvirus 5, AD169, HFF, 336 h; for EC90: time 14 day.
The test system of the next data set is Hepatitis B virus. Put plainly: Antiviral activity against HBV infected in human HepG2.2.2.15 cells assessed as inhibition of viral replication preincubated for 3 days followed by media replenishment with fresh drug and further incubated for 3 days by qPCR analysis. Conditions: for EC50: HepG2 2.2.15; for EC90: HepG2 2.2.15, 144 h, time 6 day. The data set is classed as functional, organism-based. A digest of the protocol:
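HepG2 2.2.15 human hepatoblastoma cells, carrying two copies of wild-type HBV (strain ayw) genome and constitutively producing virus. Extracellular HBV DNA copy number from released virions quantified by real-time TaqMan qPCR. […] Lamivudine (3TC) was the positive control.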
(In general: Quantitative PCR measures a nucleic acid by following its amplification.)

Data set [7] is described as follows: Selectivity index, ratio of CC50 of human HFF cells to EC50 of antiviral activity against VZV. The format is toxicity. Conditions: read-out: Ratio CC50/EC50.
Data set [8] in a line: Selectivity index, ratio of CC50 for human HFF cells to EC50 for antiviral activity against HCMV AD169.
Data set [9] in a line: Cytotoxicity against human HFF cells assessed as reduction in cell viability incubated for 14 days by cell titer glo assay. The format is cell-based. Conditions: time 14 day.

As for `Nc1ncnc2c1ncn2C[C@@H](CO)OCP(=O)(O)O`, the EC50 in the data set with Human betaherpesvirus 5 [1] was determined as 1 µM.

For the compound `CCN(CC)CC.N#CC(CO)(Cn1ccc(N)nc1=O)OCP(=O)(O)O` (stereo not drawn), the EC50 result was “Not Active” in [2] (mt4); greater than 150 µM in the data set with Human alphaherpesvirus 3; “Not Active” in data set [5] (mt4); greater than 150 µM with Human betaherpesvirus 5 [6]; greater than 100 µM with Hepatitis B virus. Besides, the 90% effect concentration (EC90) is greater than 150 µM in the data set with Human alphaherpesvirus 3, greater than 150 µM in the data set on Human betaherpesvirus 5 [6] and greater than 100 µM with Hepatitis B virus. Moreover, in data set [3], the 50% cytotoxic concentration (CC50) at 144 h was greater than 100 µM. Also, the selectivity ratio in data set [4] and in data set [7] was 1 in each case. The “Ratio CC50/EC50” value in data set [8] came to 1. For the same compound, the 50% cytotoxic concentration (CC50) at 336 h in [9] was greater than 150 µM.

Consider `CCN(CC)CC.N#CC(CO)(Cn1cnc2c(N)ncnc21)OCP(=O)(O)O` (stereo not drawn), for which the EC50 result in [2] (mt4) is “Not Active”; in the data set on Human alphaherpesvirus 3 it was 106 µM; in data set [5] (mt4), “Not Active”; with Human betaherpesvirus 5 [6], 1.1 µM; in the data set with Hepatitis B virus, 3.6 µM. Moreover, the values for the concentration for an effect of 90% (EC90) with Human alphaherpesvirus 3, in the data set with Human betaherpesvirus 5 [6] and in the data set with Hepatitis B virus were greater than 150 µM, greater than 150 µM and 9.9 µM, respectively. In [3], the CC50 at 144 h is greater than 100 µM. Moreover, the selectivity ratio in data set [7] is 1. Also, the “Ratio CC50/EC50” value in [8] is on record as greater than 137. Also, the CC50 at 336 h in [9] was greater than 150 µM.

As to `CCN(CC)CC.N#CC(CO)(Cn1cnc2c(=O)[nH]c(N)nc21)OCP(=O)(O)O` (stereo not drawn), the EC50 in data set [2] (Human immunodeficiency virus 2, ROD, MT4, 120 h, read-out: EC50) was 33.7 µM; with Human alphaherpesvirus 3 it was 2.08 µM; in data set [5] (Human immunodeficiency virus 1, 3B, MT4, 120 h, read-out: EC50), 51 µM; in the data set with Human betaherpesvirus 5 [6], 2 µM; in the data set on Hepatitis B virus, greater than 100 µM. The concentration for an effect of 90% (EC90) with Human alphaherpesvirus 3 was greater than 30 µM; with Human betaherpesvirus 5 [6] it was greater than 30 µM; with Hepatitis B virus it was greater than 100 µM. Also, the CC50 at 144 h in data set [3] was greater than 100 µM. Also, the selectivity ratio in data set [4] came to 1; in data set [7], 47. Also, in [8], the “Ratio CC50/EC50” value turned out to be 50. The cytotoxic concentration (CC50) at 336 h in data set [9] is 102 µM.

Regarding `CCN(CC)CC.Cc1cn(CC(C#N)(CO)OCP(=O)(O)O)c(=O)[nH]c1=O` (stereo not drawn), the 50% effective concentration (EC50) result in [2] (mt4) is “Not Active”; with Human alphaherpesvirus 3 it was greater than 150 µM; in data set [5] (mt4), “Not Active”; in the data set on Human betaherpesvirus 5 [6], greater than 150 µM; in the data set with Hepatitis B virus, 0.33 µM. In addition, the concentration for an effect of 90% (EC90) in the data set on Human alphaherpesvirus 3 was greater than 150 µM; in the data set on Human betaherpesvirus 5 [6], greater than 150 µM; with Hepatitis B virus it was 0.79 µM. In addition, in data set [3], the CC50 at 144 h is greater than 100 µM. Besides, the selectivity ratio in data set [4] is greater than 302000; in [7], 1. In addition, the “Ratio CC50/EC50” value in data set [8] worked out at 1. Also, the cytotoxic concentration (CC50) at 336 h in data set [9] is greater than 150 µM.

As to `CCN(CC)CC.N#CC(CO)(Cn1ccc(=O)[nH]c1=O)OCP(=O)(O)O` (stereo not drawn), the 50% effective concentration (EC50) result is “Not Active” in data set [2] (mt4); greater than 150 µM with Human alphaherpesvirus 3; “Not Active” in data set [5] (mt4); greater than 150 µM with Human betaherpesvirus 5 [6]; greater than 100 µM in the data set on Hepatitis B virus. In addition, the values for the EC90 with Human alphaherpesvirus 3, in the data set on Human betaherpesvirus 5 [6] and with Hepatitis B virus were greater than 150 µM, greater than 150 µM and greater than 100 µM, respectively. For the same compound, in data set [3], the half-maximal cytotoxic concentration (CC50) at 144 h was greater than 100 µM. Further, the selectivity ratio in data set [4] and in data set [7] was 1 throughout. Further, in data set [8], the “Ratio CC50/EC50” value came to 1. In [9], the CC50 at 336 h was greater than 150 µM.

With `Nc1nc2c(ncn2COC(CO)CO)c(=O)[nH]1` [GANCICLOVIR], in the data set on Human betaherpesvirus 5 [6], the concentration for a half-maximal effect (EC50) came out at 0.9 µM and the EC90 was 74.2 µM. In addition, in data set [9], the half-maximal cytotoxic concentration (CC50) at 336 h is greater than 150 µM.

The EC50 is the concentration giving half of the maximal effect. The EC90 is the concentration needed for an effect of 90%. A word on the CC50: it is the concentration giving 50% cytotoxicity.
